The source made the active and inactive calls. No cut-off for these calls is given here.
Tests used:
Format in all cases: cell-based
[1] = molecular target: T1, Retinoic acid receptor alpha (Mus musculus, UniProt P11416); test: (§1) Antagonist activity at yeast GAL4 fused mouse RARalpha ligand binding domain expressed in HeLa cells assessed as inhibition of TTNPB-induced receptor transactivation by luciferase reporter gene assay
T1 sequence (P11416 whole entry): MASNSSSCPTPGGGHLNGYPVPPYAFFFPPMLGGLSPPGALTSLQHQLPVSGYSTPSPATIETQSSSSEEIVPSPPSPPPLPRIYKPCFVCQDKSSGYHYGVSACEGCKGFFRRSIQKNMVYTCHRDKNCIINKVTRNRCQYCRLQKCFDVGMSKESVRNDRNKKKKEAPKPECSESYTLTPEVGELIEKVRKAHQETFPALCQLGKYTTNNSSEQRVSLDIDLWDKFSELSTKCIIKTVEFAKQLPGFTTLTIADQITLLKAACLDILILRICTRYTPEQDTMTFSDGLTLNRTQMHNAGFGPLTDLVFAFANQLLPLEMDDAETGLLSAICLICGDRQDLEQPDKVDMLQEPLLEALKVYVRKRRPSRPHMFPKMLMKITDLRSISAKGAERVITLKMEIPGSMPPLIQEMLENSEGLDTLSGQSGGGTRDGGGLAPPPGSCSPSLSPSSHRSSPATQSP
How it was run: (§2)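 The Gal4-mRAR fusion HeLa reporter lines [(17m)5-βG-Luc-Neo] were seeded at 160,000 cells/well. After 12 h, cells got 10 nM TTNPB plus rising test-compound concentrations in phenol-red-free DMEM with 5% charcoal-treated FCS for 12 h at 37 °C, 5% CO2. Luciferase in lysates was read luminometrically. Antagonism is the loss of activity relative to TTNPB alone.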

[2] = molecular target: T2, Retinoic acid receptor gamma (Mus musculus) (UniProt P18911); test: Agonist activity at yeast GAL4 fused mouse RARgamma ligand binding domain expressed in HeLa cells assessed as receptor transactivation by luciferase reporter gene assay
T2 sequence (whole entry): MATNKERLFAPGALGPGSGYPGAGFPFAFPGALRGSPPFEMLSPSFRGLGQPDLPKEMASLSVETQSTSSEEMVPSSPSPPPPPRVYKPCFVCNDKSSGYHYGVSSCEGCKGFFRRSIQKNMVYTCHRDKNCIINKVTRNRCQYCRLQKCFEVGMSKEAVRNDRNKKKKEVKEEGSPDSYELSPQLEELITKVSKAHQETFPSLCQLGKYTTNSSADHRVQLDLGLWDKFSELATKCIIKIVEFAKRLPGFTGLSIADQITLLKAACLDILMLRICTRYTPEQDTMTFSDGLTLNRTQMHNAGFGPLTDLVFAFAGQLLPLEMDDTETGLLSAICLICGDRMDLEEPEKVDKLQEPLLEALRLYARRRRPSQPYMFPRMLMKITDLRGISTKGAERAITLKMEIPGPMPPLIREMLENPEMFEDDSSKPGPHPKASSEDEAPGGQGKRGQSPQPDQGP
How it was run: (§3)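 Stably transfected HeLa lines carrying a (17m)5-βG-Luc-Neo reporter and the matching Gal4-mRAR fusion were seeded at 160,000 cells/well. After 12 h, cells were given ligand across a dose range in phenol-red-free DMEM with 5% charcoal-treated FCS and held 12 h at 37 °C, 5% CO2. Lysates were read for luciferase with luciferin, ATP and coenzyme A. Fold induction is compound RLU over vehicle-control RLU.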

[3] = molecular target: T3, Retinoic acid receptor beta (Mus musculus, UniProt P22605); test: (§4) Antagonist activity at yeast GAL4 fused mouse RARbeta ligand binding domain expressed in HeLa cells assessed as inhibition of TTNPB-induced receptor transactivation by luciferase reporter gene assay; how it was run: as §2
T3 sequence (P22605 whole entry): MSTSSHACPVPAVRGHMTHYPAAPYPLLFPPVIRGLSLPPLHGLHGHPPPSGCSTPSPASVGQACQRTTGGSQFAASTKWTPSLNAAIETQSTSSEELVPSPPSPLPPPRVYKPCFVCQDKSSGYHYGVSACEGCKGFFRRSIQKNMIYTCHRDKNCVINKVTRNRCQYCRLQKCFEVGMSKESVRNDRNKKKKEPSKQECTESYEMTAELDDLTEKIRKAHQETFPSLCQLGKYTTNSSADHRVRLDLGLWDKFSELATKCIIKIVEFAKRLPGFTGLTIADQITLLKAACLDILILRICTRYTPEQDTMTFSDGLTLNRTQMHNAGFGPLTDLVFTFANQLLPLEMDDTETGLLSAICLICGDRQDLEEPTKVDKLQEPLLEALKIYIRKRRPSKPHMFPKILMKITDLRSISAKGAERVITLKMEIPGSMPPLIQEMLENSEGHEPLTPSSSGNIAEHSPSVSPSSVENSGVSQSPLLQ

[4] = molecular target: T4, Retinoic acid receptor gamma (Mus musculus, UniProt P18911); test: (§5) Antagonist activity at yeast GAL4 fused mouse RARgamma ligand binding domain expressed in HeLa cells assessed as inhibition of TTNPB-induced receptor transactivation by luciferase reporter gene assay; how it was run: as §2
T4 sequence (P18911 whole entry): T2 sequence (whole entry)

[5] = molecular target: T5, Retinoic acid receptor RXR-beta (Homo sapiens) (UniProt P28702); test: Agonist activity at yeast GAL4 fused human RXRbeta ligand binding domain expressed in HeLa cells assessed as receptor transactivation by luciferase reporter gene assay
T5 sequence (whole entry): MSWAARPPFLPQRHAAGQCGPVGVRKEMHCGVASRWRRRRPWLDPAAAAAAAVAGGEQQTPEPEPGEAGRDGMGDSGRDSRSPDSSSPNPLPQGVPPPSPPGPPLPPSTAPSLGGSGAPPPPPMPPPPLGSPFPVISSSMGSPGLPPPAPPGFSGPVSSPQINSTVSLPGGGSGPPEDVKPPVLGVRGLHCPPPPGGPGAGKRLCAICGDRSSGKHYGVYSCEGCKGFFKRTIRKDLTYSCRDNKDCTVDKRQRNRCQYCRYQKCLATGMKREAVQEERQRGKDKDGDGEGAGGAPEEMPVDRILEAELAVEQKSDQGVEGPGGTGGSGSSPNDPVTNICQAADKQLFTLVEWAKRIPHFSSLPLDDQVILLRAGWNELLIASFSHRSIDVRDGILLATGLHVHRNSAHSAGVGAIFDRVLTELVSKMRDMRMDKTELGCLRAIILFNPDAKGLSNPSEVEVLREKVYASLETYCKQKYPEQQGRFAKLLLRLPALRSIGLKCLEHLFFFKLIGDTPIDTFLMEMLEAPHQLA

[6] = molecular target: T6, Retinoic acid receptor alpha (Mus musculus) (UniProt P11416); test: Agonist activity at yeast GAL4 fused mouse RARalpha ligand binding domain expressed in HeLa cells assessed as receptor transactivation by luciferase reporter gene assay; how it was run: as §3
T6 sequence (whole entry): T1 sequence (P11416 whole entry)

[7] = molecular target: T5, Retinoic acid receptor RXR-beta (Homo sapiens); test: Antagonist activity at yeast GAL4 fused human RXRbeta ligand binding domain expressed in HeLa cells assessed as inhibition of receptor transactivation by luciferase reporter gene assay
[8] = molecular target: T2, Retinoic acid receptor gamma (Mus musculus); test: as §5; how it was run: as §2
[9] = molecular target: T6, Retinoic acid receptor alpha (Mus musculus); test: as §1; how it was run: as §2
[10] = molecular target: T7, Retinoic acid receptor beta (Mus musculus) (UniProt P22605); test: as §4; how it was run: as §2
T7 sequence (whole entry): T3 sequence (P22605 whole entry)

SMILES | Activity [2] | Activity [5] | Activity [6] | inhibition [8] | inhibition [9] | inhibition [10] | also measured
Cc1ccc(C2=CCC(C)(C)c3cc(C(O)/C=C/c4ccc(C(=O)O)cc4)ccc32)cc1 (racemic) | inactive | – | – | – | – | – | IC50 [1]: 400 nM; IC50 [3]: 2000 nM
CC1(C)CC=C(C#Cc2ccccc2)c2ccc(C3=NOC(c4ccc(C(=O)O)cc4)C3)cc21 (racemic) | – | – | – | – | – | – | IC50 [4]: 3000 nM
CC1(C)CC=C(C#Cc2ccccc2)c2ccc(C(=O)/C=C/c3ccc(C(=O)O)cc3)cc21 | Active | inactive | Active | – | – | – | inhibition [7]: Active
CC1(C)CC=C(c2ccccc2)c2ccc(C3=NOC(c4ccc(C(=O)O)cc4)C3)cc21 (racemic) | – | – | – | – | – | – | IC50 [4]: > 10000 nM
CC1(C)CC=C(C#Cc2ccccc2)c2ccc(C(=O)C(=O)Nc3ccc(C(=O)O)cc3F)cc21 | – | Active | – | Active | Active | Active | –
CC1(C)CC=C(C#Cc2ccccc2)c2ccc(C(O)C(=O)Nc3ccc(C(=O)O)cc3F)cc21 (racemic) | inactive | – | inactive | – | – | – | –
Cc1ccc(C2=CCC(C)(C)c3cc(C(O)C(=O)Nc4ccc(C(=O)O)cc4F)ccc32)cc1 (racemic) | inactive | inactive | inactive | inactive | inactive | inactive | –
Cc1ccc(C2=CCC(C)(C)c3cc(C(=O)/C=C/c4ccc(C(=O)O)cc4)ccc32)cc1 | – | – | – | – | – | – | IC50 [1]: < 300 nM; IC50 [3]: 400 nM
CC1(C)CC=C(c2ccccc2)c2ccc(C(O)C(=O)Nc3ccc(C(=O)O)cc3F)cc21 (racemic) | Active | inactive | Active | Active | Active | Active | –
Cc1ccc(C2=CCC(C)(C)c3cc(C4=NOC(c5ccc(C(=O)O)cc5)C4)ccc32)cc1 (racemic) | – | – | – | inactive | – | – | –
Cc1ccc(C2=CCC(C)(C)c3cc(C(=O)C(=O)Nc4ccc(C(=O)O)cc4F)ccc32)cc1 | – | Active | – | Active | Active | Active | –
CC1(C)CC=C(c2ccccc2)c2ccc(C(=O)C(=O)Nc3ccc(C(=O)O)cc3F)cc21 | – | Active | – | Active | Active | Active | –
CC1(C)CC=C(c2ccccc2)c2ccc(C(=O)/C=C/c3ccc(C(=O)O)cc3)cc21 | Active | – | Active | – | – | – | inhibition [7]: Active

— ChEMBL document CHEMBL1782047, “Retinoid receptor subtype-selective modulators through synthetic modifications of RARgamma agonists” (Bioorg Med Chem, 2009)
